ChEMBL document CHEMBL4257510, “Mercaptoacetate thioesters and their hydrolysate mercaptoacetic acids jointly inhibit metallo-β-lactamase L1” (Medchemcomm, 2018)
Active and inactive are the calls of the source. The calls are words filed in the database; no cut-off is given here.

Tests used:
[1] = Binding affinity to bacterial metallo-beta-lactamase L1 expressed in Escherichia coli BL21 (DE3) by ITC method; design: species or system Bacteria
[2] = test system: Bacteria; assay: Binding affinity to bacterial metallo-beta-lactamase L1 expressed in Escherichia coli BL21 (DE3) assessed as change in gibbs free energy by ITC method
[3] = test system: Bacteria; assay: Inhibition of bacterial metallo-beta-lactamase L1 expressed in Escherichia coli BL21 (DE3) at 20 uM using cefazolin as substrate preincubated for 30 mins followed by substrate addition relative to control
[4] = Inhibition of bacterial metallo-beta-lactamase L1 expressed in Escherichia coli BL21 (DE3) using cefazolin as substrate preincubated for 30 mins followed by substrate addition; design: species or system Bacteria
Outline: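 IC50 measured at 25 °C with 50 µM cefazolin and inhibitor varied over 0.01–2 µM, after 30 min enzyme–inhibitor pre-incubation. Compounds were dissolved in DMSO and diluted in 30 mM Tris pH 7.0, with final DMSO below 0.1%.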

[5] = test system: Bacteria; assay: Inhibition of bacterial metallo-beta-lactamase NDM1 expressed in Escherichia coli BL21 (DE3) at 20 uM using cefazolin as substrate preincubated for 30 mins followed by substrate addition
[6] = test system: Bacteria; assay: Inhibition of bacterial metallo-beta-lactamase ImiS expressed in Escherichia coli BL21 (DE3) at 20 uM using imipenem as substrate preincubated for 30 mins followed by substrate addition
[7] = test system: Bacteria; assay: Binding affinity to bacterial metallo-beta-lactamase L1 expressed in Escherichia coli BL21 (DE3) assessed as change in enthalpy by ITC method
[8] = test system: Bacteria; assay: Binding affinity to bacterial metallo-beta-lactamase L1 expressed in Escherichia coli BL21 (DE3) assessed as change in entropy by ITC method
[9] = Stability in Tris buffer at pH 6 to 8.5 measured every 2 hrs for 24 hrs by UV-Vis spectroscopic analysis; assay type: physicochemical; conditions: pH 6, 24 h
Outline: (§1)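 Thioester in Tris buffer at pH 6.0, 7.0 or 8.5, or at pH 7.0 with increasing L1 concentration. Absorbance at 245 nm was recorded every 2 h over 24 h.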

[10] = Drug metabolism assessed as bacterial metallo-beta-lactamase L1-mediated hydrolysis measured every 2 hrs for 24 hrs by UV-Vis spectroscopic analysis; assay type: ADME; conditions: bacteria; outline: as §1
[11] = test system: Bacteria; assay: Inhibition of bacterial metallo-beta-lactamase L1 expressed in Escherichia coli BL21 (DE3) assessed as cefazolin MIC at 16 ug/ml after 16 hrs by broth macrodilution method (reference value: 32 ug/ml)
Outline: (§2)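 E. coli BL21(DE3) carrying pET26b-L1 was grown overnight in Mueller-Hinton broth at 37 °C, pelleted and resuspended to OD600 0.1. MICs were determined by CLSI broth macrodilution after at least 16 h at 37 °C, taking the lowest concentration with no visible growth. Triplicates in at least two independent experiments; highest MIC reported.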

[12] = test system: Escherichia coli; assay: Potentiation of cefazolin-mediated antibacterial activity against Escherichia coli BL21(DE3) assessed as cefazolin MIC at 16 ug/ml after 16 hrs by broth macrodilution method (reference value: 4 ug/ml); assay type: functional; outline: as §2
[13] = test system: Bacteria; assay: Inhibition of bacterial metallo-beta-lactamase L1 expressed in Escherichia coli BL21 (DE3) assessed as decrease in cefazolin MIC at 16 ug/ml after 16 hrs by broth macrodilution method relative to control; outline: as §2
[14] = test system: L929; assay: Cytotoxicity against mouse L929 cells up to 200 uM after 48 hrs by CCK8 assay; assay type: cell-based; conditions: l929, 48 h
[15] = test system: Bacteria; assay: Binding affinity to bacterial metallo-beta-lactamase L1 expressed in Escherichia coli BL21 (DE3) treated with 2-(((4-Chlorobenzoyl)methionyl)thio)acetic acid at 2 to 10 mM after 1 hr by STD NMR method
Outline: (§3)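 1H STD-NMR at 300 MHz on-resonance and 2000 MHz off-resonance saturation. Total saturation time 1.5 s, relaxation delay 2.5 s. Samples were run in D2O with 5% DMSO-d6 and 150 mM NaCl at pH 7.5, after 1 h pre-incubation. Compound came from 100 mM stock in DMSO-d6.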

[16] = Retention time of compound by HPLC method; assay type: physicochemical
Outline: (§4)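 L1-mediated hydrolysis of thioester followed by HPLC under IC50 assay conditions, on a C18 column (150 × 4.6 mm, 5 µm) at 1.0 mL/min.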

[17] = test system: Bacteria; assay: Binding affinity to bacterial metallo-beta-lactamase L1 expressed in Escherichia coli BL21 (DE3) at 2 to 10 mM after 1 hr by STD NMR method; outline: as §3
[18] = Drug level assessed as bacterial metallo-beta-lactamase L1-mediated compound formation treated with 2-(((4-Chlorobenzoyl)methionyl)thio)acetic acid by HPLC method; assay type: ADME; conditions: bacteria; outline: as §4

SMILES	deltaG [2]	inhibition [3]	IC50 [4]	inhibition [5]	inhibition [6]	deltaH [7]	TdeltaS [8]	Stability [9]	Drug metabolism [10]	MIC [11]	MIC [12]	fold change (FC) [13]	Activity [15]	Retention_time [16]	Activity [17]	Drug metabolism [18]	Kd [1]	Activity [14]
O=C(O)CS	–	–	–	–	–	–	–	–	–	–	–	–	Active	–	–	–	–	–
O=C(O)CSC(=O)[C@H](Cc1c[nH]c2ccccc12)NC(=O)c1cccc(Br)c1	–	90 to 95%	620 nM	inactive	inactive	–	–	–	–	16 µg/mL	4 µg/mL	2 to 4	–	–	–	–	–	–
O=C(O)CSC(=O)[C@H](Cc1c[nH]c2ccccc12)NC(=O)c1ccc(F)cc1	–	90 to 95%	750 nM	inactive	inactive	–	–	–	–	16 µg/mL	4 µg/mL	2 to 4	–	–	–	–	–	–
O=C(O)CSC(=O)[C@H](Cc1c[nH]c2ccccc12)NC(=O)c1cccc([N+](=O)[O-])c1	–	90 to 95%	800 nM	inactive	inactive	–	–	–	–	16 µg/mL	4 µg/mL	2 to 4	–	–	–	–	–	–
O=C(O)CSC(=O)[C@H](Cc1c[nH]c2ccccc12)NC(=O)c1ccc(Br)cc1	–	90 to 95%	880 nM	inactive	inactive	–	–	–	–	16 µg/mL	4 µg/mL	2 to 4	–	–	–	–	–	–
O=C(O)CSC(=O)[C@H](Cc1c[nH]c2ccccc12)NC(=O)c1ccc(C(F)(F)F)cc1	–	90 to 95%	1030 nM	inactive	inactive	–	–	–	–	16 µg/mL	4 µg/mL	2 to 4	–	–	–	–	–	–
O=C(O)CSC(=O)[C@H](Cc1c[nH]c2ccccc12)NC(=O)c1ccc(Cl)cc1	–	90 to 95%	190 nM	inactive	inactive	–	–	–	–	8 µg/mL	4 µg/mL	2 to 4	–	–	–	–	–	–

Continued, in another order:

deltaG [2]	inhibition [3]	IC50 [4]	inhibition [5]	inhibition [6]	deltaH [7]	TdeltaS [8]	Stability [9]	Drug metabolism [10]	MIC [11]	MIC [12]	fold change (FC) [13]	Activity [15]	Retention_time [16]	Activity [17]	Drug metabolism [18]	SMILES	Kd [1]	Activity [14]
-7.18 kcal/mol	90 to 95%	170 nM	inactive	inactive	-16.8 kcal/mol	-9.6 kcal/mol	Stable	Metabolite_Detected	8 µg/mL	4 µg/mL	2 to 4	–	–	–	–	CSCC[C@H](NC(=O)c1ccc([N+](=O)[O-])cc1)C(=O)SCC(=O)O	5500 nM	Non-Toxic
-6.43 kcal/mol	90 to 95%	940 nM	inactive	inactive	-28.2 kcal/mol	-21.8 kcal/mol	Stable	Metabolite_Detected	16 µg/mL	4 µg/mL	2 to 4	–	4.5 min	Active	–	CSCC[C@H](NC(=O)c1ccc(Cl)cc1)C(=O)SCC(=O)O	19700 nM	Non-Toxic
–	90 to 95%	370 nM	inactive	inactive	–	–	Stable	Metabolite_Detected	8 µg/mL	4 µg/mL	2 to 4	–	–	–	–	O=C(O)CSC(=O)[C@H](Cc1c[nH]c2ccccc12)NC(=O)c1ccc([N+](=O)[O-])cc1	–	–
–	–	–	–	–	–	–	–	–	–	–	–	Active	4.2 min	–	Metabolite_Detected	CSCC[C@H](NC(=O)c1ccc(Cl)cc1)C(=O)O	–	–
–	90 to 95%	1200 nM	inactive	inactive	–	–	–	–	16 µg/mL	4 µg/mL	2 to 4	–	–	–	–	CSCC[C@H](NC(=O)c1cccc(Br)c1)C(=O)SCC(=O)O	–	–
